Experiments:
Format in all cases: ADME, organism-based
[1] = Tmax in Sprague-Dawley rat at 10 mg/kg, po; set-up: dose 10 mg/kg, route oral; conditions: in vivo
How it was run: (§1)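 Sprague–Dawley rats were dosed 2 mg/kg iv in 10% solutol in D5W and 10 mg/kg po in 0.5% hydroxypropyl methylcellulose. Plasma levels were followed to derive the pharmacokinetic parameters.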

[2] = Clearance in Sprague-Dawley rat at 2 mg/kg, iv and 10 mg/kg, po; conditions: in vivo; how it was run: as §1
[3] = AUC in Sprague-Dawley rat at 10 mg/kg, po; set-up: dose 10 mg/kg, route oral; conditions: plasma; how it was run: as §1
[4] = Half life in Sprague-Dawley rat at 10 mg/kg, po; set-up: dose 10 mg/kg, route oral; conditions: in vivo; how it was run: as §1
[5] = Volume of distribution at steady state in Sprague-Dawley rat at 2 mg/kg, iv and 10 mg/kg, po; conditions: in vivo, read-out: Vdss; how it was run: as §1
[6] = Cmax in Sprague-Dawley rat at 10 mg/kg, po; set-up: dose 10 mg/kg, route oral; conditions: in vivo; how it was run: as §1
[7] = Bioavailability in Sprague-Dawley rat at 2 mg/kg, iv and 10 mg/kg, po; conditions: in vivo; how it was run: as §1

A Tmax [1] of 0.63 h, a clearance [2] of 3.56 mL/min/kg and an AUC [3] of 19.3 µM·h were found for `CO/N=C/c1c(N)ncnc1Nc1ccc(OCc2ccccc2)c(Cl)c1` in this work. For the same compound, the half-life [4] was 8.4 h, the Vd [5] was 0.17 L/kg and the Cmax [6] was 5.7 µM. It also gave a bioavailability [7] of 15%.
